Measured values published in ChEMBL document CHEMBL1124783, “Synthesis and structure-activity relationships of 6-substituted 2',3'-dideoxypurine nucleosides as potential anti-human immunodeficiency virus agents” (J Med Chem, 1990).

Key:
[1] = The antiviral activity against HIV-1 in human peripheral blood mononuclear (PBM) cells expressed as inhibitory concentration; assay type: functional
Procedure, shortened: (§1)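 PHA-stimulated human PBM cells infected with HIV-1 strain LAV-1 (about 63 000 dpm RT activity per 10^7 cells/10 mL medium), then drug added to duplicate or triplicate cultures. Incubated at 37 °C in 5% CO2 for 6 days. Supernatant RT activity measured on pelleted virus with (rA)n·(dT)12-18 template-primer, expressed as dpm/mL. EC50 taken from median-effect plot of dose-effect data.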

[2] = The antiviral activity against HIV-1 in human peripheral blood mononuclear (PBM) cells expressed as median effective concentration; assay type: functional; details: read-out: ED50 (the source's name); procedure, shortened: as §1

IC50 [1] [µM]	EC50 [2] [µM]	Structure (SMILES)
> 100	3.6	CSc1ncnc2c1ncn2C1CCC(CO)O1 (centres undefined)
> 100	0.62	Nc1ncnc2c1ncn2[C@H]1CC[C@@H](CO)O1
> 100	2.1	OC[C@@H]1CC[C@H](n2cnc3c(Cl)ncnc32)O1
> 100	0.88	Nc1nc(O)c2ncn([C@H]3CC[C@@H](CO)O3)c2n1
> 100	5.2	CCNc1ncnc2c1ncn2C1CCC(CO)O1 (centres undefined)
> 100	53.9	OCC1CCC(n2cnc3c(S)ncnc32)O1 (centres undefined)
> 100	2.3	CN(C)c1ncnc2c1ncn2C1CCC(CO)O1 (centres undefined)
> 100	> 100	OC[C@@H]1CC[C@H](n2cnc3cncnc32)O1
> 100	0.26	CNc1ncnc2c1ncn2C1CCC(CO)O1 (centres undefined)
10	> 100	OCC1CCC(n2cnc3c(NCc4ccccc4)ncnc32)O1 (centres undefined)
> 100	4.3	CNc1ncnc2c1ncn2C1OC(CO)CC1F (centres undefined)
> 100	5.5	O=c1[nH]cnc2c1ncn2[C@H]1CC[C@@H](CO)O1 [DIDANOSINE]
